Assay results taken from ChEMBL document CHEMBL3525900, “Pharmacokinetics, distribution, and metabolism of [14C]sunitinib in rats, monkeys, and humans” (Drug Metab Dispos, 2012).

What was measured:
Rattus norvegicus [1] = experiment: Tmax as total radioactivity in male Sprague-Dawley rat plasma at 15 mg/kg, po administered as single dose by LC/MS/MS analysis; type: ADME, organism-based; parameters: dose 15 mg/kg, dosed compound name [14C]Sunitinib, route oral; settings: in vivo
Cynomolgus monkey = experiment: AUC (0 to infinity) as total radioactivity in male cynomolgus monkey plasma at 6 mg/kg, po administered as single dose by LC/MS/MS analysis; type: ADME, organism-based, Macaca fascicularis; parameters: time infinity, dose 6 mg/kg, dosed compound name [14C]Sunitinib, route oral; settings: in vivo
Method in brief: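 Cynomolgus monkeys of both sexes received one oral gavage of [14C]sunitinib L-malate at 6 mg/kg (37 µCi/kg). Femoral-vein blood was taken into heparin from 0.5 to 336 h. Plasma was kept cold and protected from light, then stored at -80 °C. Total radioactivity was by scintillation counting and sunitinib by methanol-extraction LC-MS-MS. Cmax was from raw data, t½ from the log-linear terminal slope, AUC(0-∞) by linear trapezoidal rule.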

[2] = Drug concentration in male albino rat thyroid gland assessed as radioactivity per gram of tissue at 20 mg/kg administered as single dose via gastric gavage measured after 72 hrs by autoradiographic analysis; type: ADME, organism-based; parameters: dose 20 mg/kg, dosed compound name [14C]Sunitinib; settings: in vivo, po
[3] = Drug concentration in male Lister Hooded pigmented rat eye assessed as radioactivity per gram of tissue at 20 mg/kg administered as single dose via gastric gavage measured after 72 hrs by autoradiographic analysis; type: ADME, organism-based; parameters: dose 20 mg/kg, dosed compound name [14C]Sunitinib; settings: in vivo, po
Kidney [4] = experiment: Drug concentration in male Lister Hooded pigmented rat kidney assessed as radioactivity per gram of tissue at 20 mg/kg administered as single dose via gastric gavage measured after 72 hrs by autoradiographic analysis; type: ADME, organism-based; parameters: dose 20 mg/kg, dosed compound name [14C]Sunitinib; settings: in vivo, po
Large intestine = experiment: Drug concentration in male Lister Hooded pigmented rat large intestine assessed as radioactivity per gram of tissue at 20 mg/kg administered as single dose via gastric gavage measured after 72 hrs by autoradiographic analysis; type: ADME, organism-based; parameters: dose 20 mg/kg, dosed compound name [14C]Sunitinib; settings: in vivo, po
[5] = Drug recovery in urine of human at 50 mg, po administered as single dose during 0 to 504 hrs by liquid scintillation counting; type: ADME, organism-based; parameters: dosed compound name [14C]Sunitinib; settings: in vivo
Rattus norvegicus [6] = experiment: Drug recovery in cage residue of male Sprague-Dawley rat at 15 mg/kg, po administered as single dose during 0 to 72 hrs by liquid scintillation counting; type: ADME, organism-based; parameters: dose 15 mg/kg, dosed compound name [14C]Sunitinib, route oral; settings: in vivo
[7] = Drug concentration in female albino rat brown fat assessed as radioactivity per gram of tissue at 20 mg/kg administered as single dose via gastric gavage measured after 3 hrs by autoradiographic analysis; type: ADME, organism-based, Brown adipose tissue; parameters: dose 20 mg/kg, dosed compound name [14C]Sunitinib; settings: in vivo, po
Method in brief: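 Sprague Dawley (albino) and Lister Hooded (pigmented) rats, ca 7-8 weeks old, 179-310 g, acclimated 7 days. Single gavage dose of [14C]sunitinib L-malate (15 mg freebase/kg, 100 µCi/kg). One male and one female killed by CO2 per time point: albino at 3, 6, 24, 72, 168 h; pigmented at 24, 72, 168, 336 h. Carcasses frozen in solid CO2/hexane, 30 µm sagittal sections freeze-dried. Tissue radioactivity read by quantitative whole-body autoradiography against regression of standards, mean background subtracted.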

[8] = Drug concentration in female albino rat pituitary gland assessed as radioactivity per gram of tissue at 20 mg/kg administered as single dose via gastric gavage measured after 6 hrs by autoradiographic analysis; type: ADME, organism-based; parameters: dose 20 mg/kg, dosed compound name [14C]Sunitinib; settings: in vivo, po
Method in brief: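 Sprague Dawley albino rats, ca 7-8 weeks old, dosed once by gastric gavage with [14C]sunitinib L-malate (15 mg freebase/kg, 100 µCi/kg). One male and one female killed by CO2 at 3, 6, 24, 72 and 168 h. Carcasses frozen in solid CO2/hexane, embedded and cut into 30 µm sagittal sections, then freeze-dried. Radioactivity quantified by whole-body autoradiography against standards by regression, background subtracted.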

[9] = Drug concentration in male albino rat salivary gland assessed as radioactivity per gram of tissue at 20 mg/kg administered as single dose via gastric gavage measured after 3 hrs by autoradiographic analysis; type: ADME, organism-based; parameters: dose 20 mg/kg, dosed compound name [14C]Sunitinib; settings: in vivo, po
Small intestine = experiment: Drug concentration in male albino rat small intestine assessed as radioactivity per gram of tissue at 20 mg/kg administered as single dose via gastric gavage measured after 3 hrs by autoradiographic analysis; type: ADME, organism-based; parameters: dose 20 mg/kg, dosed compound name [14C]Sunitinib; settings: in vivo, po
[10] = Drug concentration in female albino rat skeletal muscle assessed as radioactivity per gram of tissue at 20 mg/kg administered as single dose via gastric gavage measured after 6 hrs by autoradiographic analysis; type: ADME, organism-based; parameters: dose 20 mg/kg, dosed compound name [14C]Sunitinib; settings: in vivo, po
Zone of skin [11] = experiment: Drug concentration in female albino rat abdomen skin assessed as radioactivity per gram of tissue at 20 mg/kg administered as single dose via gastric gavage measured after 6 hrs by autoradiographic analysis; type: ADME, organism-based; parameters: dose 20 mg/kg, dosed compound name [14C]Sunitinib; settings: in vivo, po
Method in brief: (§1)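 Sprague Dawley (albino) rats, ca 7-8 weeks old, received a single gastric-gavage dose of [14C]sunitinib L-malate at 20 mg/kg (15 mg freebase/kg, 100 µCi/kg). One animal per sex killed by CO2 at 3, 6, 24, 72 and 168 h, then frozen in CO2/hexane. 30 µm sagittal sections were cut and freeze-dried. Radioactivity per gram quantified by whole-body autoradiography using regression against standards. LOQ 0.04–0.06 µg freebase equiv/g.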

Spleen = experiment: Drug concentration in female albino rat spleen assessed as radioactivity per gram of tissue at 20 mg/kg administered as single dose via gastric gavage measured after 6 hrs by autoradiographic analysis; type: ADME, organism-based; parameters: dose 20 mg/kg, dosed compound name [14C]Sunitinib; settings: in vivo, po
Brain = experiment: Drug concentration in male albino rat brain assessed as radioactivity per gram of tissue at 20 mg/kg administered as single dose via gastric gavage measured after 3 hrs by autoradiographic analysis; type: ADME, organism-based; parameters: dose 20 mg/kg, dosed compound name [14C]Sunitinib; settings: in vivo, po
[12] = Drug concentration in male Lister Hooded pigmented rat bladder assessed as radioactivity per gram of tissue at 20 mg/kg administered as single dose via gastric gavage measured after 168 hrs by autoradiographic analysis; type: ADME, organism-based, Urinary bladder; parameters: dose 20 mg/kg, dosed compound name [14C]Sunitinib; settings: in vivo, po
[13] = Drug concentration in male Lister Hooded pigmented rat bone marrow assessed as radioactivity per gram of tissue at 20 mg/kg administered as single dose via gastric gavage measured after 168 hrs by autoradiographic analysis; type: ADME, organism-based; parameters: dose 20 mg/kg, dosed compound name [14C]Sunitinib; settings: in vivo, po
[14] = Drug concentration in male Lister Hooded pigmented rat brown fat assessed as radioactivity per gram of tissue at 20 mg/kg administered as single dose via gastric gavage measured after 168 hrs by autoradiographic analysis; type: ADME, organism-based, Brown adipose tissue; parameters: dose 20 mg/kg, dosed compound name [14C]Sunitinib; settings: in vivo, po
Stomach = experiment: Drug concentration in male albino rat stomach assessed as radioactivity per gram of tissue at 20 mg/kg administered as single dose via gastric gavage measured after 3 hrs by autoradiographic analysis; type: ADME, organism-based; parameters: dose 20 mg/kg, dosed compound name [14C]Sunitinib; settings: in vivo, po
[15] = Drug concentration in male albino rat preputial gland assessed as radioactivity per gram of tissue at 20 mg/kg administered as single dose via gastric gavage measured after 72 hrs by autoradiographic analysis; type: ADME, organism-based; parameters: dose 20 mg/kg, dosed compound name [14C]Sunitinib; settings: in vivo, po
Zone of skin [16] = experiment: Drug concentration in female albino rat abdomen skin assessed as radioactivity per gram of tissue at 20 mg/kg administered as single dose via gastric gavage measured after 24 hrs by autoradiographic analysis; type: ADME, organism-based; parameters: dose 20 mg/kg, dosed compound name [14C]Sunitinib; settings: in vivo, po; method in brief: as §1
[17] = Drug concentration in female albino rat uveal tract assessed as radioactivity per gram of tissue at 20 mg/kg administered as single dose via gastric gavage measured after 24 hrs by autoradiographic analysis; type: ADME, organism-based; parameters: dose 20 mg/kg, dosed compound name [14C]Sunitinib; settings: in vivo, po
Lung = experiment: Drug concentration in female Lister Hooded pigmented rat lung assessed as radioactivity per gram of tissue at 20 mg/kg administered as single dose via gastric gavage measured after 24 hrs by autoradiographic analysis; type: ADME, organism-based; parameters: dose 20 mg/kg, dosed compound name [14C]Sunitinib; settings: in vivo, po
Method in brief: (§2)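 Lister Hooded (pigmented) rats, ca 7-8 weeks old, acclimated 7 days, given [14C]sunitinib L-malate by gastric gavage at 20 mg/kg (15 mg freebase/kg, 100 µCi/kg). One male and one female killed by CO2 at 24, 72, 168 and 336 h. Carcasses frozen in solid CO2/hexane and embedded in frozen cellulose. 30 µm sagittal cryosections were freeze-dried. Tissue radioactivity measured by quantitative whole-body autoradiography against calibration standards, with background subtracted.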

Kidney [18] = experiment: Drug concentration in female Lister Hooded pigmented rat kidney assessed as radioactivity per gram of tissue at 20 mg/kg administered as single dose via gastric gavage measured after 72 hrs by autoradiographic analysis; type: ADME, organism-based; parameters: dose 20 mg/kg, dosed compound name [14C]Sunitinib; settings: in vivo, po; method in brief: as §2

Tmax (Rattus norvegicus [1]): 5 h
AUC (Cynomolgus monkey): 9095 ng.Eq.hr/ml
Radiolabel recovery [2]: 0.24 ugequiv
Radiolabel recovery [3]: 23.98 ugequiv
Radiolabel recovery (Kidney [4]): 0.26 ugequiv
Radiolabel recovery (Large intestine): 0.08 ugequiv
Radiolabel recovery [5]: 16%
Radiolabel recovery (Rattus norvegicus [6]): 1.5%
Radiolabel recovery [7]: 10.63 ugequiv
Radiolabel recovery [8]: 20.88 ugequiv
Radiolabel recovery [9]: 17.24 ugequiv
Radiolabel recovery (Small intestine): 8.91 ugequiv
Radiolabel recovery [10]: 3.33 ugequiv
Radiolabel recovery (Zone of skin [11]): 4.73 ugequiv
Radiolabel recovery (Spleen): 27.96 ugequiv
Radiolabel recovery (Brain): 0.3 ugequiv
Radiolabel recovery [12]: 0.06 ugequiv
Radiolabel recovery [13]: 0.06 ugequiv
Radiolabel recovery [14]: 0.06 ugequiv
Radiolabel recovery (Stomach): 10.15 ugequiv
Radiolabel recovery [15]: 0.13 ugequiv
Radiolabel recovery (Zone of skin [16]): 4.16 ugequiv
Radiolabel recovery [17]: 0.61 ugequiv
Radiolabel recovery (Lung): 2.79 ugequiv
Radiolabel recovery (Kidney [18]): 0.19 ugequiv
SMILES: CCN(CC)CCNC(=O)c1c(C)[nH]c(/[14CH]=C2\C(=O)Nc3ccc(F)cc32)c1C.O=C(O)C[C@H](O)C(=O)O
